Data: ChEMBL document CHEMBL4257511, “Effect of N-1 arylation of monastrol on kinesin Eg5 inhibition in glioma cell lines” (Medchemcomm, 2018)
The source made the active and inactive calls. The rule behind the calls is not given here.

Assays:
C6 [1] = test: Cell cycle arrest in rat C6 cells assessed as accumulation at G2/M phase at 100 uM after 24 hrs by propidium iodide staining based flow cytometry; type: functional
How it was run: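 Cells grown to semi-confluence, treated 24 h (U138: 150 or 200 μM; C6: 50 or 100 μM), washed twice in PBS pH 7.4, harvested and resuspended at 10^6 cells/ml in Tris-HCl pH 7.6, 3.5 mM trisodium citrate, 0.1% NP40, 100 μg/mL RNase, 50 μg/mL PI. After 15 min, sub-G1, G0/G1, S and G2/M fractions read by flow cytometry.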

C6 [2] = test: Induction of apoptosis in rat C6 cells at 100 uM after 48 hrs by Annexin V/propidium iodide staining based flow cytometry; type: functional, cell-based
How it was run: (§1)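 After 48 h exposure (U138: 150 or 200 μM; C6: 50 or 100 μM), cells washed twice in cold PBS pH 7.4 and counted. 10^5 cells stained with FITC-annexin V and PI in binding buffer, 15 min at room temperature in the dark, then read by two-colour flow cytometry. Early apoptotic annexin+/PI−, late apoptotic annexin+/PI+, necrotic annexin−/PI+.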

C6 [3] = test: Antiproliferative activity against rat C6 cells assessed as reduction in cell viability at 100 uM after 24 hrs by MTS assay relative to control; type: functional
How it was run: (§2)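 Glioma cells grown in DMEM with penicillin/streptomycin and FBS (15% or 5%, by line), 37 °C, 5% CO2; seeded and grown to semi-confluence, then exposed 24 h to 5, 10, 25, 50 and 100 μM. MTS reagent added for 2 h; absorbance at 490 nm. Viability expressed as percent of untreated control (100%); means ± SD of three independent experiments.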

[4] = molecular target: T1, Kinesin family member 11 (Rattus norvegicus) (UniProt F1MAB8); test: Inhibition of EG5 in rat C6 cells assessed as monopolar spindle formation at 100 uM after 24 hrs by Hoechst staining based immunofluorescence microscopic method; type: cell-based
T1 sequence (whole entry): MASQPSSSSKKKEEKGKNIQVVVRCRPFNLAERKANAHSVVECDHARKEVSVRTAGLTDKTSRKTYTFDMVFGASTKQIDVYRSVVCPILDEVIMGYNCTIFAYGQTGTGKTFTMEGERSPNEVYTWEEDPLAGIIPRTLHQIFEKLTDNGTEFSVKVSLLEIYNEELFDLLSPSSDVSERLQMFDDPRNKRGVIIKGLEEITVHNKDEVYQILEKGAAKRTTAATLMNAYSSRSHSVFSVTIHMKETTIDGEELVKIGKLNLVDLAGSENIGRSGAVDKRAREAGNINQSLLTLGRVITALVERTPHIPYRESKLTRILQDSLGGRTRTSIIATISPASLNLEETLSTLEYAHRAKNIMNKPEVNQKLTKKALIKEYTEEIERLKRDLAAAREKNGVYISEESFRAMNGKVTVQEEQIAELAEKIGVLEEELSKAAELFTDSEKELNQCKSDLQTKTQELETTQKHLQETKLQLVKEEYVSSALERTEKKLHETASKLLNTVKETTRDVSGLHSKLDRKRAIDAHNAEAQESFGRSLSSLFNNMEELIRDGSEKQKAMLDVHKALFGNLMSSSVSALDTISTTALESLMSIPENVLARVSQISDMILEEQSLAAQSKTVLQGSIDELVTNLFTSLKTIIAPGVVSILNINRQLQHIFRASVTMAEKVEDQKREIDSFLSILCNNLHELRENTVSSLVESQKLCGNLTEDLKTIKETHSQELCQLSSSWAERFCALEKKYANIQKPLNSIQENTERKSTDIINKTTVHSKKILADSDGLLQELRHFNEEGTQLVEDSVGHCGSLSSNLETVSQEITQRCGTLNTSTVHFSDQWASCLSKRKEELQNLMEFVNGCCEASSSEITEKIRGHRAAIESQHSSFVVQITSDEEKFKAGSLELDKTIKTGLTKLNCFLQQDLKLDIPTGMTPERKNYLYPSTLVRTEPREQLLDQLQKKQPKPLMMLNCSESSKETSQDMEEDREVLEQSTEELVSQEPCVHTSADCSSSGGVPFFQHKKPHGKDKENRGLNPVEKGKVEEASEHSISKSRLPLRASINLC
How it was run: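 Glioma cells allowed to adhere 48 h, then treated 24 h (U138: 150 or 200 μM; C6: 50 or 100 μM). Fixed cells probed with rabbit anti-α-tubulin for 90 min, then FITC goat anti-rabbit for 1 h, with Hoechst nuclear counterstain. Monopolar spindles scored by confocal microscopy at 600×.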

U138-MG [5] = test: Induction of apoptosis in human U138MG cells at 200 uM after 48 hrs by Annexin V/propidium iodide staining based flow cytometry; type: functional, cell-based; how it was run: as §1
U138-MG [6] = test: Induction of necrosis in human U138MG cells at 200 uM after 48 hrs by Annexin V/propidium iodide staining based flow cytometry; type: functional, cell-based; how it was run: as §1
[7] = Toxicity in Caenorhabditis elegans N2 L1 larva assessed as mortality incubated for 30 mins on rotator and measured after 24 hrs; type: organism-based; details: in vivo
How it was run: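 Wild-type N2 worms kept on NGM plates seeded with E. coli OP50 at 20 °C and synchronized to L1 by bleaching. L1 larvae (2.500 worms per dose) exposed acutely to five doses from 6.25 to 200 mM, 20 °C, 30 min with constant rotation. Washed three times in M9, plated on OP50-seeded NGM, survivors counted at 24 h. LC50 derived from dose–response curves.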

[8] = molecular target: T2, Kinesin-like protein KIF11 (Homo sapiens) (UniProt P52732); details: 200 uM
T2 sequence (whole entry): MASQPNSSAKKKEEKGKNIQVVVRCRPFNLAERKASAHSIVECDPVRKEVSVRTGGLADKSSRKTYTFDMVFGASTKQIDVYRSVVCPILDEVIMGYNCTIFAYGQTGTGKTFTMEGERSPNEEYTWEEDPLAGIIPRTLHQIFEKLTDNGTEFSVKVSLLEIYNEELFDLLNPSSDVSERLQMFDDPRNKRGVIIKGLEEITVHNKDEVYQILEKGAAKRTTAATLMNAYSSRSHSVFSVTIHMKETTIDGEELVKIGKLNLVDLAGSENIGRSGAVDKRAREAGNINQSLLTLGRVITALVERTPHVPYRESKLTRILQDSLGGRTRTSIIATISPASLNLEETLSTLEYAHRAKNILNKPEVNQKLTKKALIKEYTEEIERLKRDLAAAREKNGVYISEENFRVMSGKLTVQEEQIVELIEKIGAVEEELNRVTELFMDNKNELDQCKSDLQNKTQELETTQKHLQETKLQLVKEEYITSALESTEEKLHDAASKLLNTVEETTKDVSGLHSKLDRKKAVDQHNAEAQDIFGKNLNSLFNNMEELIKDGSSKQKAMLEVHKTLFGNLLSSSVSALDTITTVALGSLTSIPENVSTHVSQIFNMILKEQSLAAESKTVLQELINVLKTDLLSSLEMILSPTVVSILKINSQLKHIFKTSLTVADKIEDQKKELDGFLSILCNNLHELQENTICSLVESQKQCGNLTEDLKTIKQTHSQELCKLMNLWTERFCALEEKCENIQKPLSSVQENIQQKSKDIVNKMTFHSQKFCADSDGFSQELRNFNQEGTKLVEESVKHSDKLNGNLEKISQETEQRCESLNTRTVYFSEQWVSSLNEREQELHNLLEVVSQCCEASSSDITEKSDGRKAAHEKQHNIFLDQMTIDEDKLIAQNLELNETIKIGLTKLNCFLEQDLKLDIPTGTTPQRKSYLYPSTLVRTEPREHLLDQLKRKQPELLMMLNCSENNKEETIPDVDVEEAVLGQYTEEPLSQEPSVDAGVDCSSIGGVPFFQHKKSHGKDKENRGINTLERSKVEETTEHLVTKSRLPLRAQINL

C6 (Rattus norvegicus) = test: Cell cycle arrest in rat C6 cells assessed as accumulation at G2/M phase at 100 uM after 24 hrs by propidium iodide staining based flow cytometry relative to control
U138-MG [9] = test: Antiproliferative activity against human U138MG cells after 24 hrs by MTS assay; type: functional, cell-based; how it was run: as §2
U138-MG [10] = test: Antiproliferative activity against human U138MG cells assessed as reduction in cell viability at 100 uM after 24 hrs by MTS assay relative to control; type: functional; how it was run: as §2
C6 [11] = test: Antiproliferative activity against rat C6 cells after 24 hrs by MTS assay; type: functional, cell-based; details: C6, 24 h; how it was run: as §2

Question: For `CCOC(=O)C1=C(C)NC(=S)NC1c1cccc(O)c1` (configuration not stated) [MONASTROL], which Activity (C6 [1]) is on record?
Answer: Its Activity is “Active”.

Question: And the Activity (C6 [2])?
Answer: Its Activity is “Active”.

Question: What about the Activity (C6 [3]) of the same molecule?
Answer: The Activity was “Active”.

Question: What about the inhibition [4] of the same molecule?
Answer: Its inhibition is “Active”.

Question: What about the Activity (U138-MG [5]) of the same molecule?
Answer: The Activity was “Active”.

Question: What about the Activity (U138-MG [6]) of the same molecule?
Answer: Its Activity is “Active”.

Question: And the LC50 at 24 h [7]?
Answer: The LC50 at 24 h was 80.1 mM.

Question: And the inhibition [8]?
Answer: Its inhibition is “Active”.

Question: And the Activity (C6 (Rattus norvegicus))?
Answer: The Activity was 27.4%.

Question: And the IC50 (U138-MG [9])?
Answer: The IC50 was over 0.2 mM.

Question: And the Activity (U138-MG [10])?
Answer: Its Activity is 20.8%.

Question: And the IC50 (C6 [11])?
Answer: Its IC50 is over 0.2 mM.
